Screens from PubChem.
Most compounds without a hit are left out; they make up all but 2.3% or so of the library.
PAFAH1B3 FP inh – PAFAH1B3 (human) inhibition. Q15102. recombinant PAFAH1B3, FP-rhodamine probe, fluorescence polarization. inhibition, % at 3.39 µM. actives 0.28% (n = 340,000);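 active means inhibition above the screen-wide average of all tested compounds plus 3 SD, cut at about 25% in these data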;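 further: 0% = enzyme with DMSO only and 100% = wells lacking PAFAH1B3 protein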
PAFAH1B2 FP inh – blocks human PAF acetylhydrolase 1b catalytic subunit 2. P68402. recombinant PAFAH1B2, FP-rhodamine activity probe, fluorescence polarization. inhibition, % at 3.39 µM. actives 1.2% (n = 340,000). AID 492953;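 active means inhibition above the mean of all tested compounds plus 3 SD, cut at about 24% in these data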;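 further: 0% = enzyme with DMSO and 100% = wells lacking PAFAH1B2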
Target sequence (P68402 whole entry, looked up): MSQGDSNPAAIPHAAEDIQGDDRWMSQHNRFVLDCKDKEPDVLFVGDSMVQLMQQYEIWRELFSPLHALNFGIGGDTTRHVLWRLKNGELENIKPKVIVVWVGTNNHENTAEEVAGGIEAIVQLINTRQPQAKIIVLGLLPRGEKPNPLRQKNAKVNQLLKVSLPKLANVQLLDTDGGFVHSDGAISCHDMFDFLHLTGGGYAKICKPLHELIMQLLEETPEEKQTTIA
Apaf-1 inh – blocks human Apaf-1 apoptosome activity; O14727; reconstituted apoptosome caspase-3 activity, DEVD-Rh110 fluorescence; inhibition, % at 20 µM; actives 0.71% (n = 330,000); AID 489030; active means inhibition of at least 40% at 20 µM;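 further: plate controls were DMSO wells for no effect and DEVD-CHO caspase inhibitor wells for full effect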
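System: Apoptosome proteins | Medium: Hepes pH 7.5 with detergent and BSA | Also added: Cytochrome c trigger plus (Z-DEVD)2-Rh110 caspase-3 substrate | Incubation: 30 min compound preincubation, 50 min activation, room temperature | Detection: Rhodamine 110 fluorescence at Ex 480/Em 540 nm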
TDP2 inh – blocks human TDP2 phosphodiesterase activity. O95551. recombinant TDP2, T5PNP hydrolysis, p-nitrophenol absorbance 415 nm. inhibition, % at 12.8 µM. actives 0.34% (n = 370,000);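 active means inhibition above the mean of all tested compounds plus 3 SD, set per campaign, cut at about 25% in these data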;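 further: 0% = DMSO with enzyme and 100% = buffer with substrate but no TDP2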
Target sequence (O95551 whole entry, looked up): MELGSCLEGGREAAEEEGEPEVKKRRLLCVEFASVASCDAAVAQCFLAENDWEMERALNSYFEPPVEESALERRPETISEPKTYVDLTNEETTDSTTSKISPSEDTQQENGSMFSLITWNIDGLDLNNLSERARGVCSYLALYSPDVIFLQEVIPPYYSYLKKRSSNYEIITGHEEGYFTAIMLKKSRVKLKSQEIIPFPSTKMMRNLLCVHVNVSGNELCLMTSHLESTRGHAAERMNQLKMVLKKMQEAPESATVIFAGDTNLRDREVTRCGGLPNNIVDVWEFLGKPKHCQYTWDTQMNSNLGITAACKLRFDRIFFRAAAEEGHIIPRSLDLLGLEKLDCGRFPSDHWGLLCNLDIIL
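Test system: Human TDP2 enzyme | Reagent: 5 mM T5PNP | Compound dosing: 12.8 µM single point, 1% DMSO | Incubation: Enzyme reaction with compound for 2 h at 37 °C | Technique: p-Nitrophenol epi absorbance | Read-out: % inhibition relative to enzyme-containing and enzyme-free wells | Benchmarks: High control without enzyme, low control DMSO plus TDP2 | Replicates: Singlicate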
PAFAH2 FP inh – PAFAH2 (human) inhibition. Q99487. recombinant PAFAH2, FP-rhodamine activity probe, fluorescence polarization. inhibition, % at 3.39 µM. actives 0.99% (n = 340,000). AID 492956;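 active means inhibition above the mean over all tested compounds plus 3 SD, cut at about 30% in these data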;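 further: inhibitors block probe labeling of enzyme so polarization drops; 0% = enzyme with DMSO and 100% = wells lacking PAFAH2 protein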
Apaf-1 inh conf – Apaf-1 inhibition, single-dose confirmed; shares compounds with Apaf-1 inh; reconstituted apoptosome, caspase-3 DEVD-Rh110 fluorescence; inhibition, % at 20 µM; actives 25% (n = 1,800);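 active means mean inhibition of at least 40% at 20 µM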;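 further: plate controls were DMSO wells for no effect and DEVD-CHO caspase inhibitor control wells for full effect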
Rh110 quench – counter-screen for Apaf-1 inhibitors: fluorescence interference | shares compounds with Apaf-1 inh | Rh110 fluorescence interference, quenched caspase reaction | activation (fluorescence interference), % at 20 µM | 1,800 tested, under 10 active | AID 504615;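 active means signal rise of 40% or more at 20 µM, treated as a fluorescence artifact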
Fluor interf inh – counter-screen for Apaf-1 inhibitors: fluorescence interference, dose response; fluorescence interference counterscreen, Apaf-1 assay format; 460 tested, under 10 active; shares compounds with Apaf-1 inh; IC50, µM; AID 588538; call rule not given here
PAFAH1B3 conf FP – PAFAH1B3 (human) inhibition, confirmed | AID 493032 | recombinant PAFAH1B3, FP-Rh activity-based probe, fluorescence polarization | inhibition, % at 3.39 µM | shares compounds with PAFAH1B3 FP inh | actives 30% (n = 390);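 active means average inhibition over triplicate runs above the hit cutoff set in the earlier primary screen, cut at about 25% in these data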;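 further: 0% = enzyme with DMSO and 100% = wells lacking PAFAH1B3 protein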
TDP2 confirm – confirmation of human TDP2 inhibitors; actives 22% (n = 1,100); recombinant human TDP2, absorbance read-out; inhibition, % at 12.8 µM; shares compounds with TDP2 inh; AID 743263; in the data active means inhibition above about 25%;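 further: 0% = vehicle with enzyme and 100% = no enzyme buffer only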
Numbers without * were called inactive; nt = no result shown.

SMILES	PAFAH1B3 FP inh	PAFAH1B2 FP inh	Apaf-1 inh	TDP2 inh	PAFAH2 FP inh	Apaf-1 inh conf	Rh110 quench	TDP2 confirm	others
O=C1C(N2CCOCC2)=C(n2nnc3ccccc32)C(=O)c2ccccc21	51.0*	22.4	93.6*	50.3*	8.7	96.8*	9.7	63.6*	Fluor interf inh=>100;PAFAH1B3 conf FP=33.7*
Cc1cc(C)c(C(N)=O)c(Nc2cccc3ccccc23)n1	24.4	3.0	96.2*	24.7*	3.5	12.0	3.3	8.5
Cc1cc(N2CCN(CC(C)(C)O)C[C@H]2C)ccc1N1CCN(Cc2ccccc2)[C@@H](C)C1	nt	nt	nt	-6.6	nt	nt	nt	nt
CC1(C)C=C2C(=NN(c3ccccc3)C(N)=C2C#N)CO1	44.4*	12.2	47.4*	47.4*	4.0	98.3*	3.6	52.6*	Fluor interf inh=>100;PAFAH1B3 conf FP=50.5*
CC(C)C1NC(=S)N(C2CCCCC2)C1=O (stereo unspecified)	4.0	3.7	9.0	9.3	11.3	nt	nt	nt
Cc1oc2ccc(OCc3cccc(Cl)c3)cc2c1C(=O)O	-7.6	9.2	2.0	-6.2	1.2	nt	nt	nt
CC1OC(Nc2cccc3ccccc23)C(O)C(O)C1O (stereo unspecified)	31.5*	4.4	96.1*	33.8*	14.1	64.4*	1.9	14.4	Fluor interf inh=>100;PAFAH1B3 conf FP=9.5
CC(=O)N(/N=C1\Sc2ccccc2C1=O)c1cccc(C)c1	42.1*	7.2	85.8*	68.9*	7.4	84.7*	4.7	52.9*	Fluor interf inh=>100;PAFAH1B3 conf FP=53.6*
O=C(OCc1nnc(-c2ccccc2)o1)c1ccc([N+](=O)[O-])s1	30.5*	23.9	47.2*	31.7*	31.0*	20.6	-2.5	37.4*
O=C(OC12CCCN(C1)/C(=C/c1ccccc1)C2)c1ccccc1 (stereo unspecified)	nt	nt	nt	-2.8	nt	nt	nt	nt
CCOC(=O)CC[C@@]1(C(=O)OCC)C[C@@H](CC(=O)NCC23CC4CC(CC(C4)C2)C3)C(=O)N2CCCC=C21	nt	nt	nt	-0.8	nt	nt	nt	nt
COCCn1c(N)c(C#N)c2nc3ccccc3nc21	-2.0	2.9	51.7*	29.9*	-2.0	14.8	4.7	15.5
COC(=O)[C@]12C[C@H](CC(=O)N3CCC(c4ccccc4)CC3)C(=O)N(Cc3cccc4ccccc34)C1=C[C@H](COCc1ccccc1)O[C@@H]2C	nt	nt	nt	-3.7	nt	nt	nt	nt
O=C(NCCO)C(=O)c1c(-c2ccc(Cl)cc2)cc2ccccn12	2.6	1.9	-0.8	-15.2	3.5	nt	nt	nt
CN1c2ccccc2C(C)(C)C12C=Nc1c(cc(N3CCOCC3)c3ccccc13)O2 (stereo unspecified)	5.9	6.0	68.5*	53.4*	-1.9	19.2	2.9	11.6
COc1ccc(/C=C2\CC3(OC(=O)c4ccccc4)CCCN2C3)cc1 (stereo unspecified)	nt	nt	nt	-10.2	nt	nt	nt	nt
CN(C)[C@H]1CCN(c2cccc3c2S(=O)(=O)N2CC[C@@H](C2)O3)C1	nt	nt	nt	7.7	nt	nt	nt	nt
COc1ccc(-c2cc(-c3nnc(SCC(=O)Nc4cccc(Cl)c4C)n3N)[nH]n2)cc1	nt	nt	nt	-2.4	nt	nt	nt	nt
COc1ccccc1NC(=O)OC1CCC12CCCCC2 (stereo unspecified)	nt	nt	nt	1.4	nt	nt	nt	nt
COc1ccc2nc3ccccc3nc2c1N	4.1	8.5	92.3*	39.0*	20.0	20.9	-1.9	7.8
O=C1C=C(Nc2ccccc2O)c2ccccc2C1=O	2.8	-8.9	96.4*	60.6*	-12.5	92.5*	0.6	53.8*	Fluor interf inh=>100
CCCCOc1ccc(C(=O)NC2CCCCN(Cc3ccc(C)cc3)C2=O)cc1 (stereo unspecified)	nt	nt	nt	8.3	nt	nt	nt	nt
CCCCNc1cc(NC(C)=O)cc2cc(OC)c(OC)cc12	-2.3	1.1	61.8*	29.8*	-2.4	83.4*	-1.0	29.1*	Fluor interf inh=>100
O=C(Cc1ccccc1)NC1(O)C(=O)c2ccccc2C1=O	nt	nt	85.4*	63.6*	nt	69.0*	6.7	61.6*	Fluor interf inh=>100
Cc1ccc(C(=O)NC2(O)C(=O)c3ccccc3C2=O)cc1C	37.4*	8.4	96.8*	73.5*	23.7	92.5*	-5.4	74.6*	Fluor interf inh=>100;PAFAH1B3 conf FP=36.9*
SMILES	PAFAH1B3 FP inh	PAFAH1B2 FP inh	Apaf-1 inh	TDP2 inh	PAFAH2 FP inh	Apaf-1 inh conf	Rh110 quench	TDP2 confirm	others
CCn1c2ccccc2c2cc(NC(=O)COC(=O)c3cc(F)ccc3C)ccc21	nt	nt	nt	0.6	nt	nt	nt	nt
COc1ccc(OC)c(S(=O)(=O)Oc2ccc(N)c3ccccc23)c1	17.0	0.8	68.7*	33.1*	15.8	37.9	3.2	-0.1
COc1ccc(Cn2c(N)c(C#N)c3nc4ccccc4nc32)cc1	-2.0	-6.4	50.4*	36.6*	1.2	12.2	0.0	-1.0
O=C(NC1(O)C(=O)c2ccccc2C1=O)c1ccc(C(F)(F)F)cc1	nt	nt	96.3*	37.2*	nt	98.3*	13.4	83.1*	Fluor interf inh=>100
Cc1cc(=O)oc2c3c(cc(OCC(=O)NCCC(=O)O)c12)OC(C)(C)CC3	-0.2	-2.0	5.1	10.4	-1.5	nt	nt	nt
COC(=O)CCC(=O)OC1(C)C(=O)C=C2C=C(C3CC3)N(C3CC3)C=C2C1=O (stereo unspecified)	14.6	-1.6	53.6*	37.9*	-4.7	37.1	-1.9	9.8
CN(C)c1ccc(N/C=C/C(=O)C(C)(C)C)cc1	8.7	9.2	53.4*	54.6*	3.5	-2.9	-2.6	-4.4
COC(=O)[C@]12C[C@H](CC(=O)NCCCCc3ccccc3)C(=O)N(Cc3ccc(Cl)cc3Cl)C1=C[C@H](C(C)(C)C)O[C@@H]2C	nt	nt	nt	-2.0	nt	nt	nt	nt
O=[N+]([O-])c1cc([N+](=O)[O-])c2nonc2c1Nc1ccc(O)cc1	12.6	3.4	73.9*	24.6*	-0.8	12.9	-2.0	6.6
CCC(=O)N(CC)C1=C(O)c2ccccc2C(=O)C1=O	10.6	6.8	54.7*	28.8*	-0.3	14.3	-1.6	19.0
COc1ccc(Br)cc1C1Nc2cccc3cccc(c23)N1	4.1	-2.9	33.8	-15.4	11.9	nt	nt	nt
Cc1nn(-c2ccccc2)c2c1C(c1ccccc1)C(C#N)=C(N)O2 (stereo unspecified)	9.9	-3.9	96.5*	40.4*	2.0	14.6	-2.1	11.4
COc1ccc(S[C@]2(C(=O)N(C)C)CC(=O)N(c3ccc(C#N)cc3)[C@@H]2c2ccc(OC)cc2)cc1	nt	nt	nt	-11.8	nt	nt	nt	nt
CCOc1ccc(/C=C2\NCCc3cc(OCC)c(OCC)cc32)cc1OCC	nt	nt	nt	6.3	nt	nt	nt	nt
